Reference: ChEMBL document CHEMBL1811814, “Synthesis and evaluation of indole, pyrazole, chromone and pyrimidine based conjugates for tumor growth inhibitory activities--development of highly efficacious cytotoxic agents” (Eur J Med Chem, 2010)

Experiments:
Type in all cases: organism-based
[1] = Toxicity in mouse assessed as mouse survival administered intraperitoneally once daily measured after 19 days; conditions: in vivo, ip
Procedure, shortened: (§1)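 Female athymic nude mice were given intraperitoneal injections of 400, 200 or 100 mg/kg, one mouse per dose level. Body weight loss was monitored, and survival was recorded after 19 days.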

Mus musculus [2] = test: Toxicity in mouse assessed as mouse survival at 400 mg/kg, ip qd on day 19; set-up: dose 400 mg/kg, route intraperitoneal; conditions: in vivo; procedure, shortened: as §1
Mus musculus [3] = test: Toxicity in mouse assessed as mouse survival at 100 mg/kg, ip qd on day 19; set-up: dose 100 mg/kg, route intraperitoneal; conditions: in vivo; procedure, shortened: as §1
Mus musculus [4] = test: Toxicity in mouse assessed as mouse survival at 200 mg/kg, ip qd on day 19; set-up: dose 200 mg/kg, route intraperitoneal; conditions: in vivo; procedure, shortened: as §1
Mus musculus [5] = test: Toxicity in mouse assessed as mouse survival at 50 mg/kg, ip qd on day 19; set-up: dose 50 mg/kg, route intraperitoneal; conditions: in vivo
Mus musculus [6] = test: Toxicity in mouse assessed as mouse survival at 25 mg/kg, ip qd on day 19; set-up: dose 25 mg/kg, route intraperitoneal; conditions: in vivo

Structure (SMILES)	MTD at 456 h [1] [mg/kg]	Activity (Mus musculus [2])	Activity (Mus musculus [3])	Activity (Mus musculus [4])	Activity (Mus musculus [5])	Activity (Mus musculus [6])
CN1C(=O)C(=Cc2cn(Cc3ccccc3)c3ccccc23)C(=O)N(C)C1=O	400	Non-toxic	Non-toxic	Non-toxic		
O=C1NC(=O)C(=Cc2cn(Cc3ccccc3)c3ccccc23)C(=O)N1	50	Toxic	Toxic	Toxic	Non-toxic	Non-toxic
